Measured values as given in ChEMBL document CHEMBL3875170, “2-Methyl-4/5-nitroimidazole derivatives potentiated against sexually transmitted Trichomonas: Design, synthesis, biology and 3D-QSAR study” (Eur J Med Chem, 2016).
Converted amounts (≈) assume the structure as drawn. The source made the active and inactive calls. No cut-off for these calls is given here.

Key:
[1] = tested on: Trichomonas vaginalis; test: Potency index, ratio of metronidazole MIC to compound MIC for metronidazole sensitive Trichomonas vaginalis ATCC 33592; format: functional
[2] = Cytotoxicity against human HeLa cells after 24 hrs by MTT assay; format: toxicity, cell-based
How it was run: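 HeLa cells seeded at 2 × 10⁴ per well in DMEM with 10% FCS, in triplicate, and held 24 h at 37 °C in 5% CO₂. Exposed to compound dilutions for 24 h; controls received 0.05% DMSO. MTT in PBS pH 7.4 added, formazan dissolved in DMSO, OD540 read. IC50 taken as the concentration killing 50% of cells.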

[3] = Selectivity index, ratio of IC50 for human HeLa cells to MIC for metronidazole resistant Trichomonas vaginalis ATCC 50143; format: toxicity, cell-based; settings: read-out: Selectivity Index
How it was run: (§1)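 SI is HeLa IC50 divided by parasite MIC. HeLa cells seeded at 2 × 10⁴/well in triplicate in DMEM with 10% FCS, 24 h at 37 °C in 5% CO2. Medium then replaced with compound dilutions (0.05% DMSO controls) for 24 h. Viability by MTT read at OD540; IC50 is the concentration killing 50% of cells. MIC from 48 h trypan blue parasite killing in TYM.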

[4] = tested on: Trichomonas vaginalis; test: Antiparasitic activity against metronidazole resistant Trichomonas vaginalis ATCC 50143 after 48 hrs by trypan blue exclusion assay; format: functional; settings: ATCC 50143, 48 h
How it was run: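 T. vaginalis trophozoites ([…]), log phase, grown in TYM with 10% FCS, vitamin mix and penicillin/streptomycin at 37 °C. Test agents from DMSO stocks serially diluted in TYM; DMSO/TYM vehicle controls. Anaerobic incubation at 37 °C with microscopic viability checks from 3 to 48 h by trypan blue exclusion. MIC is the lowest concentration killing all cells by 48 h. Repeated three times.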

[5] = Selectivity index, ratio of IC50 for human HeLa cells to MIC for metronidazole sensitive Trichomonas vaginalis ATCC 33592; format: toxicity, cell-based; settings: read-out: Selectivity Index; how it was run: as §1
[6] = tested on: Trichomonas vaginalis; test: Potency index, ratio of metronidazole MIC to compound MIC for metronidazole resistant Trichomonas vaginalis ATCC 50143; format: functional
[7] = tested on: Trichomonas vaginalis; test: Antiparasitic activity against metronidazole sensitive Trichomonas vaginalis ATCC 33592 after 48 hrs by trypan blue exclusion assay; format: functional; settings: ATCC 33592, 48 h
[8] = tested on: Trichomonas vaginalis; test: Antiparasitic activity against Trichomonas vaginalis in po dosed mouse assessed as size of abscess at 100 mg/kg, po administered daily for 5 days measured 5 days post last dose (reference value: 120 mm'2); format: functional
How it was run: (§2)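 Six-week-old mice inoculated subcutaneously in the left hind flank with 50 µL of 2 × 10⁶ saline-washed trophozoites/mL grown in TYM. Abscess confirmed by palpation at day 7 and by fine-needle biopsy. Oral dosing in gum acacia at 50 or 100 mg/kg daily; controls received vehicle. Abscess size measured longitudinally each day and area calculated; n = 3 per group.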

[9] = Tmax in Sprague Dawley rat at 50 mg/kg, po; format: ADME, organism-based; settings: in vivo
How it was run: (§3)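 Overnight-fasted (12–16 h) rats, n = 4 per time point, given a single oral dose of 50 mg/kg as a 12.5 mg/mL suspension in 1% w/v gum acacia and water. Blood sampled at set times up to 24 h; serum stored at −80 °C. Analysis by LC-MS/MS in positive-ion MRM mode with phenacetin as internal standard; parameters derived by non-compartmental analysis. Values are means of four rats.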

[10] = Volume of distribution at steady state in Sprague Dawley rat at 50 mg/kg, po; format: ADME, organism-based; settings: in vivo; how it was run: as §3
[11] = tested on: Trichomonas vaginalis; test: Antiparasitic activity against Trichomonas vaginalis in po dosed mouse assessed as size of abscess at 100 mg/kg, po administered daily for 7 days measured 7 days post last dose (reference value: 113 mm'2); format: functional; how it was run: as §2
[12] = tested on: Trichomonas vaginalis; test: Antiparasitic activity against Trichomonas vaginalis in po dosed mouse assessed as size of abscess at 50 mg/kg, po administered daily for 5 days measured 5 days post last dose (reference value: 120 mm'2); format: functional; how it was run: as §2
[13] = Cmax in Sprague Dawley rat at 50 mg/kg, po; format: ADME, organism-based; set-up: dose 50 mg/kg, route oral; settings: in vivo; how it was run: as §3
[14] = tested on: Trichomonas vaginalis; test: Antiparasitic activity against Trichomonas vaginalis assessed as decrease in parasite free thiol levels at MIC after 24 hrs by fluorometric thiol detector-based fluorescence microscopic method; format: functional
How it was run: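 Cells pelleted (700 × g, 10 min, 4 °C), washed 2–3 times in PBS, then stained 5 min in the dark with fluorometric thiol detector (pre-diluted 100×). Imaged by epifluorescence microscopy, UV-1A filter, with equal exposure times for all samples.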

[15] = Clearance in Sprague Dawley rat at 50 mg/kg, po; format: ADME, organism-based; settings: in vivo; how it was run: as §3
[16] = Half life in Sprague Dawley rat at 50 mg/kg, po; format: ADME, organism-based; settings: in vivo; how it was run: as §3
[17] = tested on: Trichomonas vaginalis; test: Antiparasitic activity against Trichomonas vaginalis in po dosed mouse assessed as size of abscess at 50 mg/kg, po administered daily for 7 days measured 7 days post last dose (reference value: 113 mm'2); format: functional; how it was run: as §2
[18] = AUClast in Sprague Dawley rat at 50 mg/kg, po; format: ADME, organism-based; set-up: dose 50 mg/kg, route oral, time 0 - last; settings: in vivo; how it was run: as §3

Which Ratio [1] does the source give for Cc1ncc([N+](=O)[O-])n1CC(O)CSC(=S)N1CCN(C(=O)OC(C)(C)C)CC1 (racemic) here?
The Ratio was “<=2.4”.

What about the IC50 at 24 h [2] of the same molecule?
The IC50 at 24 h was 0.689 mM.

And the selectivity ratio [3]?
Its selectivity ratio is 9.

What about the MIC [4] of the same molecule?
The MIC was 70.2 µM (≈ 31.3 µg/mL).

And the selectivity ratio [5]?
The selectivity ratio was 39.

What about the Ratio [6] of the same molecule?
The Ratio was “<=12.7”.

And the MIC [7]?
Its MIC is 17.6 µM (≈ 7.82 µg/mL).

With Cc1ncc([N+](=O)[O-])n1CC(O)CSC(=S)N1CCC(Cc2ccccc2)CC1 (racemic) as the molecule, how does the Ratio [1] read?
The Ratio was “<=2.4”.

And the IC50 at 24 h [2]?
The IC50 at 24 h was 1.32 mM.

What about the selectivity ratio [3] of the same molecule?
Its selectivity ratio is 45.

What about the MIC [4] of the same molecule?
The MIC was 28.8 µM (≈ 12.5 µg/mL).

What about the selectivity ratio [5] of the same molecule?
Its selectivity ratio is 91.

What about the Ratio [6] of the same molecule?
Its Ratio is 2.5 - 12.6.

What about the MIC [7] of the same molecule?
Its MIC is 14.4 µM (≈ 6.26 µg/mL).

Which results are given for CCCCN1CCN(C(=S)SCC(O)Cn2c([N+](=O)[O-])cnc2C)CC1 (racemic)?
Ratio [1]: <=2.4; IC50 at 24 h [2]: 1.91 mM; selectivity ratio [3]: 61; MIC [4]: 31.2 µM (≈ 12.5 µg/mL); selectivity ratio [5]: 122; Ratio [6]: <=12.7; MIC [7]: 15.6 µM (≈ 6.26 µg/mL)

For Cc1ncc([N+](=O)[O-])n1CC(O)CSC(=S)N1CCN(c2ccccc2)CC1 (racemic), which Ratio [1] is on record?
Its Ratio is 2.4.

And the Activity [8]?
The Activity was 1 - 5 mm2.

What about the Tmax [9] of the same molecule?
The Tmax was 4 h.

And the Vdss [10]?
The Vdss was 80.6 L/kg.

And the IC50 at 24 h [2]?
The IC50 at 24 h was over 5 mM.

What about the Activity [11] of the same molecule?
The Activity was 0.785 mm2.

What about the Activity [12] of the same molecule?
Its Activity is 1 - 5 mm2.

What about the selectivity ratio [3] of the same molecule?
The selectivity ratio was over 135.

What about the Cmax [13] of the same molecule?
The Cmax was 35.2 ng/mL.

And the Activity [14]?
The Activity was “Active”.

What about the MIC [4] of the same molecule?
Its MIC is 37.1 µM (≈ 15.6 µg/mL).

What about the selectivity ratio [5] of the same molecule?
Its selectivity ratio is over 584.

And the CL [15]?
The CL was 272 mL/min/kg.

What about the half-life [16] of the same molecule?
Its half-life is 5 h.

And the Ratio [6]?
The Ratio was “<=12.7”.

What about the MIC [7] of the same molecule?
Its MIC is 8.55 µM (≈ 3.6 µg/mL).

And the Activity [17]?
The Activity was 1.55 mm2.

And the AUClast [18]?
The AUClast was 149.1 ng·h/mL.

What does the source list for CCN1CCN(CC(O)Cn2c([N+](=O)[O-])cnc2C)CC1 (racemic)?
Ratio [1]: <=2.4; IC50 at 24 h [2]: 4.94 mM; selectivity ratio [3]: 47; MIC [4]: 105 µM (≈ 31.3 µg/mL); selectivity ratio [5]: 407; Ratio [6]: <=12.7; MIC [7]: 12.1 µM (≈ 3.6 µg/mL)

Which Ratio [1] does the source give for Cc1ncc([N+](=O)[O-])n1CC(O)CN1CCN(c2ccccn2)CC1 (racemic) here?
The Ratio was “<=2.4”.

And the IC50 at 24 h [2]?
Its IC50 at 24 h is 1.83 mM.

And the selectivity ratio [3]?
Its selectivity ratio is 25.

What about the MIC [4] of the same molecule?
The MIC was 72.2 µM (≈ 25 µg/mL).

And the selectivity ratio [5]?
The selectivity ratio was 101.

And the Ratio [6]?
The Ratio was “<=12.7”.

And the MIC [7]?
Its MIC is 18.1 µM (≈ 6.26 µg/mL).

Which results are given for Cc1ncc([N+](=O)[O-])n1CC(O)Cn1cnc([N+](=O)[O-])c1 (racemic)?
IC50 at 24 h [2]: > 5 mM; selectivity ratio [3]: > 47; MIC [4]: 106 µM (≈ 31.3 µg/mL); selectivity ratio [5]: > 192; Ratio [6]: <=12.7; MIC [7]: 26.4 µM (≈ 7.81 µg/mL)

Which results are given for Cc1ncc([N+](=O)[O-])n1CC(O)Cn1nnc2ccccc21 (racemic)?
IC50 at 24 h [2]: 4.24 mM; selectivity ratio [3]: 103; MIC [4]: 41.4 µM (≈ 12.5 µg/mL); selectivity ratio [5]: 169; Ratio [6]: <=12.7; MIC [7]: 25.9 µM (≈ 7.82 µg/mL)

With Cc1nc([N+](=O)[O-])cn1CC(O)Cn1c([N+](=O)[O-])cnc1C (racemic) as the molecule, how does the IC50 at 24 h [2] read?
Its IC50 at 24 h is 4.35 mM.

What about the selectivity ratio [3] of the same molecule?
The selectivity ratio was 43.

What about the MIC [4] of the same molecule?
The MIC was 101 µM (≈ 31.3 µg/mL).

What about the selectivity ratio [5] of the same molecule?
The selectivity ratio was 86.

What about the Ratio [6] of the same molecule?
Its Ratio is “<=12.7”.

What about the MIC [7] of the same molecule?
Its MIC is 50.4 µM (≈ 15.6 µg/mL).

For Cc1ncc([N+](=O)[O-])n1CC(O)Cn1nccn1 (racemic), which IC50 at 24 h [2] is on record?
Its IC50 at 24 h is over 5 mM.

And the selectivity ratio [3]?
The selectivity ratio was over 102.

What about the MIC [4] of the same molecule?
The MIC was 49.6 µM (≈ 12.5 µg/mL).

What about the selectivity ratio [5] of the same molecule?
The selectivity ratio was over 161.

What about the Ratio [6] of the same molecule?
The Ratio was “<=12.7”.

And the MIC [7]?
Its MIC is 31 µM (≈ 7.82 µg/mL).

With Cc1ncc([N+](=O)[O-])n1CC(O)Cn1cncn1 (racemic) as the molecule, how does the IC50 at 24 h [2] read?
The IC50 at 24 h was 4.97 mM.

And the selectivity ratio [3]?
The selectivity ratio was 50.

What about the MIC [4] of the same molecule?
Its MIC is 99.2 µM (≈ 25 µg/mL).

What about the selectivity ratio [5] of the same molecule?
Its selectivity ratio is 160.

What about the Ratio [6] of the same molecule?
Its Ratio is “<=12.7”.

And the MIC [7]?
The MIC was 31 µM (≈ 7.82 µg/mL).
